{"data": "Experimental data from different studies", "target": "Serine/threonine-protein kinase 16 (STK16, Homo sapiens, UniProt O75716)", "note": "Protocols differ between the studies behind these lines."}
{"SMILES": "COc1ncc2cc3ccccc3nc2c1C#N", "test": "cell-free assay, competition with immobilised ligand", "conditions": "5 µM", "remaining binding [%]": 90}
{"SMILES": "COc1cnc(Nc2cccc(S(N)(=O)=O)c2)nc1N1CCN(c2ccccc2)CC1", "test": "binding, competition with immobilised ligand", "conditions": "1 µM", "remaining binding [%]": 57}
{"SMILES": "Cc1cnn2ncc(-c3ccnc(N(C)C)n3)c2c1", "test": "binding", "conditions": "1 µM", "remaining binding [%]": 91}
{"SMILES": "COc1cc(Nc2nccc(-c3cnn4nc(OC)ccc34)n2)cc(C(F)(F)F)c1", "test": "binding, competition with immobilised ligand", "conditions": "1 µM", "remaining binding [%]": 53}
{"SMILES": "CCc1ccccc1C(=O)Nc1n[nH]c2c(C)c(F)c(C3C(C#N)=C(C)N(C)C(C)=C3C#N)cc12", "test": "cell-free assay, competition with immobilised ligand", "conditions": "1 µM", "remaining binding [%]": 79}
{"SMILES": "CCN1CCN(Cc2ccc(C(=O)Nc3ccc(C)c(Oc4ccc5c(c4)CC(=O)N5)c3)cc2C(F)(F)F)CC1", "test": "binding, competition with immobilised ligand", "conditions": "1 µM", "remaining binding [%]": 100}
{"SMILES": "CN(C)C(=O)Cn1cc(-c2nc([C@@](C)(c3ccc(-c4cnc(N)nc4)cc3)C3CC3)no2)cn1", "test": "cell-free assay, competition with immobilised ligand", "conditions": "1 µM", "remaining binding [%]": 100}
{"SMILES": "O=C(NCC1CCOCC1)c1n[nH]cc1NC(=O)c1c(F)cccc1F", "test": "binding, competition with immobilised ligand", "conditions": "1 µM", "remaining binding [%]": 91}
{"SMILES": "FC(F)(F)Oc1cccc(-c2cnc3ccc(-c4ccncc4)nn23)c1", "test": "binding, competition with immobilised ligand", "conditions": "5 µM", "remaining binding [%]": 40}
{"SMILES": "Nc1ncc2c(n1)-c1c([nH]c3ccc(C#CC4CC4)cc13)CCCC2", "test": "binding, competition with immobilised ligand", "conditions": "1 µM", "remaining binding [%]": 100}
{"SMILES": "Cc1cnc(Nc2ccc(C(=O)N3CCC(N4CCCC4)CC3)cc2)nc1-c1cc2ccccc2s1", "test": "binding, competition with immobilised ligand", "conditions": "1 µM", "remaining binding [%]": 3.4}
{"SMILES": "Cc1cc(C)c(-n2ccn3nc(-c4cccnc4)cc23)cc1NC(=O)c1cc(C#N)cc(S(F)(F)(F)(F)F)c1", "test": "cell-free assay, competition with immobilised ligand", "conditions": "0.1 µM", "remaining binding [%]": 64.3}
{"SMILES": "O=C(NCCCN1CCOCC1)c1ccc(Nc2nccc(-c3cc4ccccc4s3)n2)cc1", "test": "binding, competition with immobilised ligand", "conditions": "1 µM", "remaining binding [%]": 32}
{"SMILES": "F[C@@H]1CCN(c2nccc(-c3cnn4ncccc34)n2)C1", "test": "binding", "conditions": "1 µM", "remaining binding [%]": 100}
{"SMILES": "O=C(N1CCS(=O)(=O)CC1)N1C[C@H](c2ccc(OC(F)(F)F)cc2)C[C@H](c2nc(C3CC3)no2)C1", "test": "cell-free assay, competition with immobilised ligand", "conditions": "1 µM", "remaining binding [%]": 100}
{"SMILES": "CN(C)c1nccc(-c2cnc3ncccn23)n1", "test": "binding", "conditions": "1 µM", "remaining binding [%]": 92}
{"SMILES": "O=C(c1ccc(Nc2ncc(Cl)c(-c3ccc(Cl)s3)n2)cc1)N1CCC(N2CCCC2)CC1", "test": "binding, competition with immobilised ligand", "conditions": "1 µM", "remaining binding [%]": 0.05}
{"SMILES": "CN(C)c1ncc(F)c(-c2cnn3ncccc23)n1", "test": "binding", "conditions": "1 µM", "remaining binding [%]": 87}
{"SMILES": "CCC(=O)N[C@@H]1CC[C@H](C(=O)N(C)c2ccc(-c3nc4ccccc4o3)cc2)C1", "test": "cell-free assay, competition with immobilised ligand", "conditions": "1 µM", "remaining binding [%]": 100}
{"SMILES": "N[C@@H]1CCN(c2nccc(-c3cnn4ncccc34)n2)C1", "test": "binding", "conditions": "1 µM", "remaining binding [%]": 100}
{"SMILES": "CCCOc1ccc([C@H]2[C@H](C(=O)O)[C@@H](c3ccc4c(c3)OCO4)CN2CC(=O)Nc2c(CC)cccc2CC)cc1", "test": "cell-free assay, competition with immobilised ligand", "conditions": "1 µM", "remaining binding [%]": 72}
